This note sets out measurements from ChEMBL document CHEMBL4145451, “1,3,5-triazaspiro[5.5]undeca-2,4-dienes as selective Mycobacterium tuberculosis dihydrofolate reductase inhibitors with potent whole cell activity” (Eur J Med Chem, 2018).

For data set [1], the target named is T1, Dihydrofolate reductase (Mycobacterium tuberculosis, UniProt P9WNX1).
T1 sequence (P9WNX1 whole entry): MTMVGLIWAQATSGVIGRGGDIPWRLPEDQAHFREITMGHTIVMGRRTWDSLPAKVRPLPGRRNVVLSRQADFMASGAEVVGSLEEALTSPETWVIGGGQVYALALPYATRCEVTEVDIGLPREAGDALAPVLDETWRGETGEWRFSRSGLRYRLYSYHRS
Description: Inhibition of Mycobacterium tuberculosis H37Rv DHFR expressed in Escherichia coli assessed as reduction in consumption of NADPH using DHF as substrate by fluorescence method.

The target of data set [2] is T2, Dihydrofolate reductase (Homo sapiens, UniProt P00374).
T2 sequence (P00374 whole entry): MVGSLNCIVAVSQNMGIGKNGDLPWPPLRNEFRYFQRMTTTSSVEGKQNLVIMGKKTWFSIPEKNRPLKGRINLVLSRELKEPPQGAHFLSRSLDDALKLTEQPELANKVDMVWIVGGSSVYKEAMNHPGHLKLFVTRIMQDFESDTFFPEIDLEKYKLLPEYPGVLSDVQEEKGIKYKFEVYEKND
In words: Inhibition of human DHFR assessed as reduction in consumption of NADPH using DHF as substrate by fluorescence method.

Data set [3] has as its system Mycobacterium tuberculosis. Description: Antimycobacterial activity against Mycobacterium tuberculosis H37Rv infected in human THP1 cells after 5 days by Steady-Glo luminescence assay. Type of data set: functional. The settings on record: 120 h.
Data set [4] addresses T1, Dihydrofolate reductase. In words: Inhibition of Mycobacterium tuberculosis H37Rv DHFR assessed as reduction in consumption of NADPH using DHF as substrate incubated for 3 mins measured for 2 mins by spectrophotometric method.
Data set [5] addresses T2, Dihydrofolate reductase. In words: Inhibition of human DHFR assessed as reduction in consumption of NADPH using DHF as substrate incubated for 3 mins measured for 2 mins by spectrophotometric method.
A short description of data set [6]: Cytotoxicity against African green monkey Vero cells by MTT assay. It counts as cell-based. The settings on record: chlorocebus sabaeus. In general terms: Formazan colour is commonly taken as a measure of viable cells.
For data set [7], the system named is Mycobacterium tuberculosis. Description: Antimycobacterial activity against Mycobacterium tuberculosis H37Rv by resazurin dye based two-fold dilution assay. It counts as functional.
For data set [8], the target named is T2, Dihydrofolate reductase. In words: Inhibition of human DHFR.
A further data set has as its system A549. Description: Cytotoxicity against human A549 cells. It counts as cell-based.
Data set [9] is described as follows: Selectivity index, ratio of IC50 for inhibition of recombinant human DHFR to IC50 for inhibition of Mycobacterium tuberculosis His-tagged DHFR. Put shortly:
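Spectrophotometric DHFR assay at room temperature in 0.15 M potassium phosphate, pH 7, with 50 µM DHF, 60 µM NADPH and 1.5 × 10^-3 units recombinant human DHFR or 0.3 ng/mL recombinant Mtb DHFR, plus serial inhibitor concentrations in DMSO. NADPH use is followed at 340 nm every 30 s for 6 min. Slope versus uninhibited gives % inhibition, and IC50 comes from log-dose curves. SI = human IC50 / Mtb IC50.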

Data set [10] concerns the target T1, Dihydrofolate reductase. In words: Inhibition of Mycobacterium tuberculosis His-tagged DHFR assessed as reduction in consumption of NADPH using DHF as substrate measured every 30 secs over 6 mins by spectrophotometric method.
In data set [11] the target is T2, Dihydrofolate reductase. In words: Inhibition of recombinant human DHFR assessed as reduction in consumption of NADPH using DHF as substrate measured every 30 secs over 6 mins by spectrophotometric method.
A short description of data set [12]: Selectivity index, ratio of CC50 for cytotoxicity against human HepG2 cells to MIC90 for antimycobacterial activity against Mycobacterium tuberculosis H37Rv. To be noted: HepG2 cells versus Mycobacterium tuberculosis H37Rv, read-out: Selectivity Index. Type of data set: toxicity, cell-based. Put shortly:
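H37Rv grown to mid-log (OD600 0.4–0.6), 5 × 10^5 CFU/mL, in supplemented 7H9 with 2-fold compound dilutions (DMSO), 10 days at 37 °C shaken. MIC90 is the lowest concentration giving 90% inhibition by OD600. HepG2 cells in DMEM/10% FBS are exposed to 2-fold dilutions, and CC50 (50% viability loss) is read by MTS absorbance at 490 nm. SI = CC50/MIC90. Means of 3 independent experiments.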

A short description of data set [13]: Cytotoxicity against human HepG2 cells assessed as reduction in cell viability by MTS assay. It counts as cell-based. Put shortly:
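HepG2 cells were grown in DMEM with 10% heat-inactivated FBS at 37 °C and 5% CO2, then exposed to 2-fold serially diluted compound. Viability was read by MTS absorbance at 490 nm. CC50 is the concentration giving a 50% viability drop, taken from the absorbance-versus-concentration plot. Triton X-100 was the positive control. Means of 3 independent experiments.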

A short description of data set [14]: Intrinsic clearance in male rat liver microsomes at 3 uM preincubated for 5 mins followed by NADPH addition measured up to 45 mins by LC-MS/MS analysis. Type of data set: ADME, microsome. To be noted: read-out: CLH. Put shortly: (§1)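 Compound (final 3 µM) was incubated with male or female rat liver microsomes (0.3 mg protein/mL) in 0.1 M phosphate pH 7.4. After a 5 min pre-incubation at 37 °C, NADPH (final 1 mM) was added to start the reaction. Samples were taken at 0, 5, 10, 15, 30 and 45 min and the remaining compound was quantified by LC-MS.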
For orientation: Liver microsomes are a subcellular fraction often used to study metabolism.

Data set [15] is described as follows: Aqueous solubility of compound in pH 7.4 solution after 90 mins by UV method. Type of data set: physicochemical. To be noted: aqueous solution pH 7.4, pH 7.4. The gist of the method:
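Compound was diluted from a 10 mM DMSO stock to final 3.13–100 µM in 45 mM ethanolamine/potassium dihydrogen phosphate/potassium acetate buffer, pH 7.4. After 90 min at room temperature the solution was filtered and diluted with acetonitrile and buffer. Absorbance was read at 330 nm.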

Data set [16] deals with Mycobacterium tuberculosis. Description: Antimycobacterial activity against Mycobacterium tuberculosis H37Rv after 10 days by broth dilution method. Type of data set: functional. The settings on record: 240 h. Put shortly: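 Broth microdilution. Mid-log cultures (OD600 0.4–0.6) were diluted and added to 2-fold serial compound dilutions in DMSO, giving a final 5 × 10^5 CFU/mL in 7H9-albumin-dextrose-catalase-glycerol-Tween 80. Plates were sealed and incubated at 37 °C for 10 days with shaking at 80 rpm. OD600 was read; MIC50 and MIC90 are the lowest concentrations giving 50% and 90% growth inhibition. Rifampicin and DMSO served as controls. Means of 3 independent experiments.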
(In general: In broth dilution the organism is exposed to a series of concentrations in liquid medium.)

A short description of data set [17]: Hemolytic activity in human RBC after 24 hrs. Type of data set: ADME, cell-based, Erythrocyte. The settings on record: red blood cells (erythrocytes), read-out: LC50. Put shortly:
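Red blood cells were PBS-washed and resuspended at 10^6/mL, then incubated 24 h with compound. After centrifugation at 1000 g for 10 min, supernatant absorbance was read at 540 nm. PBS served as the negative control and 0.1% Triton X-100 as the positive control. Reported as LC50.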

Data set [18] can be described thus: Half life in female rat liver microsomes at 3 uM preincubated for 5 mins followed by NADPH addition measured up to 45 mins by LC-MS/MS analysis. Type of data set: ADME, microsome. The gist of the method:
as §1

Data set [19] can be described thus: Intrinsic clearance in female rat liver microsomes at 3 uM preincubated for 5 mins followed by NADPH addition measured up to 45 mins by LC-MS/MS analysis. Type of data set: ADME, microsome. The settings on record: read-out: CLH. The gist of the method: as §1
Data set [20] in a line: Half life in male rat liver microsomes at 3 uM preincubated for 5 mins followed by NADPH addition measured up to 45 mins by LC-MS/MS analysis. It counts as ADME, microsome. The gist of the method: as §1
Data set [21] deals with T1, Dihydrofolate reductase. In words: Inhibition of Mycobacterium tuberculosis H37Rv DHFR expressed in Escherichia coli BL21(DE3) assessed as reduction in consumption of NADPH using DHF as substrate preincubated for 1 min followed by DHF addition and measured for 2 mins by spectrophotometric method.
The test system of data set [22] is Mycobacterium tuberculosis. In words: Antimycobacterial activity against GFP-fused Mycobacterium tuberculosis H37Rv after 7 days BacTiter-Glo assay. Type of data set: functional. The settings on record: 168 h.

In general, IC50 refers to the concentration at which inhibition is half-maximal. A word on the MIC90: it is the lowest concentration that inhibits either 90% of growth or 90% of the strains tested, depending on the study. Broadly, the CC50 is the concentration that lowers cell viability or growth by half. By MIC is commonly meant the smallest concentration in the dilution series that meets the test's criterion for growth inhibition. The solubility is how much of the substance goes into solution per volume. Usually MIC50 stands for an inhibitory concentration at the 50% level, which refers to growth in some studies and to a panel of isolates in others. Broadly, the half-life is the time in which the quantity being followed falls by half.

Converted amounts (≈) assume the structure as drawn.

On to `N#Cc1ccc(Cn2ccc3c4c(N)nc(N)nc4ccc32)cc1`, for which the figures for the IC50 at Dihydrofolate reductase [1] and on Dihydrofolate reductase [2] were 0.0101 µM and 0.0068 µM, respectively. The compound further showed an MIC90 in data set [3] of 0.5 µM (≈ 0.157 µg/mL).
Consider `Nc1nc(N)nc(-c2ccc(OCc3cccc(Cl)c3)cc2)n1`, for which the IC50 on Dihydrofolate reductase [4] was 5.62 µM; on Dihydrofolate reductase [5] it was 72.5 µM. Also, in data set [6], the CC50 came out at 387 µM. Moreover, the MIC in [7] came to 1.57 µM (≈ 0.515 µg/mL).
For `NC1=NC2(CCCCC2)N(Cc2ccc(Cl)cc2)C(N)=N1`, the IC50 against Dihydrofolate reductase [8] and with A549 was over 100 µM in each case.
`COc1ccc(-c2nc3c(N)nc(N)nc3nc2C(C)C)cc1`: the values for the IC50 on Dihydrofolate reductase [1] and at Dihydrofolate reductase [2] were 0.0545 µM and 0.382 µM, respectively. The same compound yielded an MIC90 in [3] of 2.9 µM (≈ 0.9 µg/mL).
On to `Cl.NC1=NC2(CCCCC2)N(c2ccc(OCc3cn(CCCc4ccccc4)nn3)cc2)C(N)=N1`, for which the Ratio IC50 in data set [9] came to 0.63. Moreover, the IC50 at Dihydrofolate reductase [10] is 5.82 µM; on Dihydrofolate reductase [11] it was 3.67 µM.
In the case of `Cc1c(Cc2ccccc2Br)cnc2nc(N)nc(N)c12`, the IC50 on Dihydrofolate reductase [1] came out at 0.0082 µM; at Dihydrofolate reductase [2] it was 0.0076 µM. This compound had an MIC90 in [3] of 1.3 µM (≈ 0.447 µg/mL).
As to `Cl.NC1=NC2(CCCCC2)N(c2ccc(OCc3cn(CCCOc4ccc5ccc(=O)oc5c4)nn3)cc2)C(N)=N1`, in [9], the Ratio IC50 was 8.95. In addition, the selectivity ratio in [12] is over 4000. Besides, in data set [13], the CC50 is over 100 µM. Further, the results for the microsomal CLint at 3 µM in data set [14] and in [19] were 27.8 µL/min/mg and 8.6 µL/min/mg, respectively. For the same compound, the solubility at 1.5 h in [15] is over 100 µM. The values for the concentration for half-maximal inhibition (IC50) at Dihydrofolate reductase [10] and at Dihydrofolate reductase [11] were 1.34 µM and 12 µM, respectively. Moreover, the MIC50 in data set [16] amounted to 0.01 µM. Also, the MIC90 in data set [16] stood at 0.025 µM. Besides, in data set [17], the HC50 at 24 h was over 100 µM. Also, the half-life at 3 µM was 4.51 h in data set [18] and 1.39 h in data set [20].
Consider `CCOC(=O)CC[C@H](NC(=O)c1ccc(N(C)Cc2cnc3nc(N)nc(N)c3n2)cc1)C(=O)OCC`, for which the IC50 at Dihydrofolate reductase [21] was 0.03 µM. The same compound returned an MIC90 in [22] of 0.6 µM (≈ 0.306 µg/mL).
For `COC(=O)CC[C@H](NC(=O)c1ccc(N(C)Cc2cnc3nc(N)nc(N)c3n2)cc1)C(=O)OC`, at Dihydrofolate reductase [21], the IC50 amounted to 0.05 µM. In data set [22], the MIC90 lay in the range of 0.2 to 0.4 µM (≈ 0.0965 to 0.193 µg/mL).
Turning to `Cl.NC1=NC2(CCCCC2)N(c2ccc(OCc3cn(CCCCOc4ccc5ccc(=O)oc5c4)nn3)cc2)C(N)=N1`, the Ratio IC50 in data set [9] came to 18.7. Also, the selectivity ratio in data set [12] is over 4000. For the same compound, the CC50 in [13] is over 100 µM. In addition, the microsomal CLint at 3 µM amounted to 39.2 µL/min/mg in [14] and 20.4 µL/min/mg in data set [19]. The solubility at 1.5 h in data set [15] stood at 95.8 µM. For the same compound, the results for the IC50 at Dihydrofolate reductase [10] and at Dihydrofolate reductase [11] were 0.82 µM and 15.3 µM, respectively. For the same compound, in data set [16], the MIC50 worked out at 0.01 µM. The compound also yielded an MIC90 in [16] of 0.025 µM. The HC50 at 24 h in data set [17] is over 100 µM. The figures for the half-life at 3 µM in data set [18] and in data set [20] were 1.89 h and 0.983 h, respectively.
For the compound `Nc1nc(N)nc(-c2ccc(OCc3ccc(Cl)cc3)cc2)n1`, the IC50 at Dihydrofolate reductase [4] stood at 5.17 µM; at Dihydrofolate reductase [5] it was 83.3 µM. Further, in data set [6], the CC50 stood at 333 µM. In addition, the minimal inhibitory concentration (MIC) in data set [7] was 1.76 µM (≈ 0.577 µg/mL).
Consider `Cl.NC1=NC2(CCCCC2)N(Cc2cn(CCCCCOc3ccc4oc(=O)ccc4c3)nn2)C(N)=N1`, for which the IC50 on Dihydrofolate reductase [10] was over 100 µM.
